According to PMC9052103 (RSC Advances, 2020):
Converted amounts (≈) assume the structure as drawn.

Assays:
Format in all cases: cell-based
S. aureus ATCC 29213 [1] = experiment: MIC, 96-well microtiter broth dilution; settings: Staphylococcus aureus, ATCC29213, read-out: MIC S. aureus ATCC 29213
S. aureus ATCC 43300 = experiment: MIC, 96-well microtiter broth dilution; settings: Staphylococcus aureus, ATCC43300|MRSA, read-out: MIC S. aureus ATCC 43300
S. aureus ATCC BAA-41 = experiment: MIC, 96-well microtiter broth dilution; settings: Staphylococcus aureus, ATCCBAA41|MRSA, read-out: MIC S. aureus ATCC BAA-41
S. aureus ATCC BAA-1747 = experiment: MIC, 96-well microtiter broth dilution; settings: Staphylococcus aureus, ATCCBAA1747|MRSA, read-out: MIC S. aureus ATCC BAA-1747
S. aureus ATCC BAA-1720 = experiment: MIC, 96-well microtiter broth dilution; settings: Staphylococcus aureus, ATCCBAA1720|MRSA, read-out: MIC S. aureus ATCC BAA-1720
E. faecalis ATCC 29212 = experiment: MIC, 96-well microtiter broth dilution; settings: Enterococcus faecalis, ATCC29212, read-out: MIC E. faecalis ATCC 29212
E. faecium ATCC 49624 = experiment: MIC, 96-well microtiter broth dilution; settings: Enterococcus faecium, ATCC49624, read-out: MIC E. faecium ATCC 49624
E. faecium ATCC 700221 = experiment: MIC, 96-well microtiter broth dilution; settings: Enterococcus faecium, ATCC700221, read-out: MIC E. faecium ATCC 700221
[2] = tested on: S. epidermidis ATCC 12228; experiment: MIC, 96-well microtiter broth dilution; settings: Staphylococcus epidermidis, ATCC12228, read-out: MIC S. epidermidis ATCC 12228
E. coli ATCC 25922 = experiment: MIC, 96-well microtiter broth dilution; settings: Escherichia coli, ATCC25922, read-out: MIC E. coli ATCC 25922
E. coli ATCC 8739 = experiment: MIC, 96-well microtiter broth dilution; settings: Escherichia coli, ATCC8739, read-out: MIC E. coli ATCC 8739
E. coli ATCC BAA-2469 = experiment: MIC, 96-well microtiter broth dilution
S. aureus ATCC 29213 [3] = experiment: In vitro drug resistance development, serial passage
Procedure, shortened: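 Serial passage against S. aureus ATCC 29213: culture from the 0.5 × MIC well of the prior MIC plate diluted to 5 × 10^5 CFU mL−1 and exposed to a range of test compound concentrations. MIC read after 24 h at 37 °C. Cycle repeated 35 times. Ciprofloxacin, vancomycin and rifampin passaged in parallel.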

Row | Compound | MIC (S. aureus ATCC 29213 [1]) | MIC (S. aureus ATCC 43300) | MIC (S. aureus ATCC BAA-41) | MIC (S. aureus ATCC BAA-1747) | MIC (S. aureus ATCC BAA-1720) | MIC (E. faecalis ATCC 29212) | MIC (E. faecium ATCC 49624) | MIC (E. faecium ATCC 700221) | MIC [2] | MIC (E. coli ATCC 25922) | MIC (E. coli ATCC 8739) | MIC against antibiotics resistant E. coli mutant NDM-1 strain (E. coli ATCC BAA-2469) | Increase of MIC after 35 passages (S. aureus ATCC 29213 [3])
1 | Cc1cc(/C=C2\Sc3ccccc3N2CCCN2CCCCC2)c2ccccc2[n+]1C.[I-] [Compound 4a3, (Z)-1,2-Dimethyl-4-((3-(3-(piperidin-1-yl)propyl)benzo[d]thiazol-2(3H)-ylidene)methyl)quinolin-1-ium iodide] | 32 µg/mL | 32 µg/mL | 8 µg/mL | 32 µg/mL | 32 µg/mL | 64 µg/mL | 32 µg/mL | 32 µg/mL | 8 µg/mL | 4 µg/mL | 4 µg/mL |  | 
2 | CSc1ccc(/C=C/c2cc(/C=C3\Sc4ccccc4N3CCCN3CCCC3)c3ccccc3[n+]2C)cc1.[I-] [Compound 4d3, 1-Methyl-2-((E)-4-(methylthio)styryl)-4-((Z)-(3-(3-(pyrrolidin-1-yl)propyl)benzo[d]thiazol-2(3H)-ylidene)methyl)quinolin-1-ium iodide] | 16 µg/mL | 32 µg/mL | 32 µg/mL | 32 µg/mL | 32 µg/mL | 64 µg/mL | 64 µg/mL | 32 µg/mL | 16 µg/mL |  | 32 µg/mL |  | 
3 | CC1(C)S[C@@H]2[C@H](NC(=O)[C@H](N)c3ccccc3)C(=O)N2[C@H]1C(=O)O [amp, ampicillin, reference compound] | > 64 µg/mL | > 64 µg/mL | > 64 µg/mL | > 64 µg/mL | > 64 µg/mL | 0.5 µg/mL (≈ 1.43 µM) | 0.25 µg/mL (≈ 0.715 µM) | > 64 µg/mL | > 64 µg/mL | 1 µg/mL (≈ 2.86 µM) | 2 µg/mL (≈ 5.72 µM) | > 64 µg/mL | 
4 | C[n+]1c(/C=C/c2c[nH]c3ccccc23)cc(/C=C2\Sc3ccccc3N2CCCN2CCOCC2)c2ccccc21.[I-] [Compound 4c1, 2-((E)-2-(1H-Indol-3-yl)vinyl)-1-methyl-4-((Z)-(3-(3-morpholinopropyl)benzo[d]thiazol-2(3H)-ylidene)methyl)quinolin-1-ium iodide] | 16 µg/mL | 16 µg/mL | 16 µg/mL | 16 µg/mL | 16 µg/mL | 16 µg/mL | 16 µg/mL | 8 µg/mL | 2 µg/mL | 8 µg/mL | 64 µg/mL |  | 
5 | CO[C@H]1/C=C/O[C@@]2(C)Oc3c(C)c(O)c4c(O)c(c(/C=N/N5CCN(C)CC5)c(O)c4c3C2=O)NC(=O)/C(C)=C\C=C\[C@H](C)[C@H](O)[C@@H](C)[C@@H](O)[C@@H](C)[C@H](OC(C)=O)[C@@H]1C [rif, rifampin, reference compound] | 0.5 µg/mL (≈ 0.608 µM) | < 0.125 µg/mL | < 0.125 µg/mL | < 0.125 µg/mL | < 0.125 µg/mL | 0.5 µg/mL (≈ 0.608 µM) | < 0.125 µg/mL | < 0.125 µg/mL | 1 µg/mL (≈ 1.22 µM) | 4 µg/mL (≈ 4.86 µM) | 8 µg/mL (≈ 9.72 µM) | > 64 µg/mL | 8192 fold
6 | C[n+]1c(/C=C/c2c[nH]c3ccccc23)cc(/C=C2\Sc3ccccc3N2CCCN2CCCC2)c2ccccc21.[I-] [Compound 4d1, 2-((E)-2-(1H-Indol-3-yl)vinyl)-1-methyl-4-((Z)-(3-(3-(pyrrolidin-1-yl)propyl)benzo[d]thiazol-2(3H)-ylidene)methyl)quinolin-1-ium iodide] | 16 µg/mL | 8 µg/mL | 4 µg/mL | 8 µg/mL | 8 µg/mL | 32 µg/mL | 8 µg/mL | 16 µg/mL | 2 µg/mL | 4 µg/mL | 16 µg/mL |  | 
7 | CN[C@H](CC(C)C)C(=O)N[C@H]1C(=O)N[C@@H](CC(N)=O)C(=O)N[C@H]2C(=O)N[C@H]3C(=O)N[C@H](C(=O)N[C@H](C(=O)O)c4cc(O)cc(O)c4-c4cc3ccc4O)[C@H](O)c3ccc(c(Cl)c3)Oc3cc2cc(c3O[C@@H]2O[C@H](CO)[C@@H](O)[C@H](O)[C@H]2O[C@H]2C[C@](C)(N)[C@H](O)[C@H](C)O2)Oc2ccc(cc2Cl)[C@H]1O [van, vancomycin, reference compound] | 2 µg/mL (≈ 1.38 µM) | 2 µg/mL (≈ 1.38 µM) | 2 µg/mL (≈ 1.38 µM) | 1 µg/mL (≈ 0.69 µM) | 0.5 µg/mL (≈ 0.345 µM) | 2 µg/mL (≈ 1.38 µM) | 0.5 µg/mL (≈ 0.345 µM) | 1020 µg/mL (≈ 707 µM) | > 64 µg/mL | > 64 µg/mL | > 64 µg/mL | > 64 µg/mL | 512 fold
8 | O=C(O)c1cn(C2CC2)c2cc(N3CCNCC3)c(F)cc2c1=O [ciprofloxacin] |  |  |  |  |  |  |  |  |  |  |  |  | 32 fold
9 | C[n+]1c(/C=C/c2ccc(O)cc2)cc(/C=C2\Sc3ccccc3N2CCCN2CCOCC2)c2ccccc21.[I-] [Compound 4c2, 2-((E)-4-Hydroxystyryl)-1-methyl-4-((Z)-(3-(3-morpholinopropyl)benzo[d]thiazol-2(3H)-ylidene)methyl)quinolin-1-ium iodide] | 16 µg/mL | 16 µg/mL | 8 µg/mL | 16 µg/mL | 32 µg/mL | 16 µg/mL | 8 µg/mL | 4 µg/mL | 4 µg/mL | 4 µg/mL | 32 µg/mL |  | 
10 | COc1cccc(OC)c1C(=O)N[C@@H]1C(=O)N2[C@@H]1SC(C)(C)[C@@H]2C(=O)O [meth, methicillin, reference compound] | 0.5 µg/mL (≈ 1.31 µM) | 512 µg/mL (≈ 1350 µM) | 1020 µg/mL (≈ 2690 µM) | 256 µg/mL (≈ 673 µM) | 1020 µg/mL (≈ 2690 µM) | 1 µg/mL (≈ 2.63 µM) | 4 µg/mL (≈ 10.5 µM) | 1.5 µg/mL (≈ 3.94 µM) | 0.5 µg/mL (≈ 1.31 µM) | 2 µg/mL (≈ 5.26 µM) | > 64 µg/mL | > 64 µg/mL | 
11 | C[n+]1ccc(/C=C2\Sc3ccccc3N2CCCN2CCCCC2)c2ccccc21.[I-] [Compound 4b3, (Z)-1-Methyl-4-((3-(3-(piperidin-1-yl)propyl)benzo[d]thiazol-2(3H)-ylidene)methyl)quinolin-1-ium iodide] | 32 µg/mL | 8 µg/mL | 4 µg/mL | 8 µg/mL | 16 µg/mL | > 64 µg/mL | 32 µg/mL | 32 µg/mL | 2 µg/mL | 2 µg/mL | 4 µg/mL |  | 
12 | C[n+]1c(/C=C/c2ccc(O)cc2)cc(/C=C2\Sc3ccccc3N2CCCN2CCCC2)c2ccccc21.[I-] [Compound 4d2, 2-((E)-4-Hydroxystyryl)-1-methyl-4-((Z)-(3-(3-(pyrrolidin-1-yl)propyl)benzo[d]thiazol-2(3H)-ylidene)methyl)quinolin-1-ium iodide] | 32 µg/mL | 32 µg/mL | 32 µg/mL | 32 µg/mL | 32 µg/mL | 64 µg/mL | 32 µg/mL | 32 µg/mL | 16 µg/mL | 32 µg/mL | 32 µg/mL |  | 
